Experimental data taken from ChEMBL document CHEMBL4007422 (J Med Chem, 2017).
Activity calls are given as the source filed them. The rule behind the calls is not given here.

Key:
[1] = biological target: 5-hydroxytryptamine receptor 4 (Homo sapiens) (UniProt Q13639); assay: Displacement of [3H]-GR113808 from recombinant human 5-HT4B receptor expressed in Chem1 cell membranes after 120 mins by microbeta scintillation counting analysis
Rattus norvegicus [2] = assay: Increase in acetylcholine level in Wistar rat ventral hippocampus at 1 mg/kg, po in presence of 1 mg/kg of donepezil and memantine administered sc 30 mins post compound treatment measured after 4 hrs by LC-MS/MS based microdialysis method relative to control; type: functional
In short: (§1)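 Male Wistar rats (240−300 g) fitted under isoflurane with a ventral hippocampal guide cannula (AP −5.2, ML +5.0, DV −3.8 mm from bregma). Probe (4 mm membrane) inserted 16 h before study. Perfusion with aCSF pH 7.2 at 1.5 μL/min, 2 h stabilization, five basal 20-min samples. Test agent given p.o.; donepezil and memantine (1 mg/kg s.c. each) given 30 min later in combination arms. Dialysates collected 6 h (4 h for combination), acetylcholine measured by LC-MS/MS, expressed as % of mean basal.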

[3] = biological target: Alpha-2A adrenergic receptor (Homo sapiens) (UniProt P08913); details: 1 uM
Sequence of Alpha-2A adrenergic receptor (Homo sapiens) (P08913 whole entry): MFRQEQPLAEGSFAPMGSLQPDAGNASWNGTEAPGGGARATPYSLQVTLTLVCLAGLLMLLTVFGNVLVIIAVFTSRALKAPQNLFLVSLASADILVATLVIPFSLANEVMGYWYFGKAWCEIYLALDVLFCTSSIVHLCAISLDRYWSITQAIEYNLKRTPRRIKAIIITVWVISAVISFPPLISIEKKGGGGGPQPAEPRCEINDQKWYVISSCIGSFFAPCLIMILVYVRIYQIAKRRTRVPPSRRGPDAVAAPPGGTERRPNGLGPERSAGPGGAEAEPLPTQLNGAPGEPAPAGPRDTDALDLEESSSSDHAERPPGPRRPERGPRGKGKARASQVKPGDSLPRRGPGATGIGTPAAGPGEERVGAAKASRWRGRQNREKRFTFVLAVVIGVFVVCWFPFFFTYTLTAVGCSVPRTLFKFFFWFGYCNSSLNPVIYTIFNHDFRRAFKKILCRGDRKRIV

Cytochrome P450 3A4 [4] = biological target: T1, Cytochrome P450 3A4 (Homo sapiens, UniProt P08684); assay: Inhibition of CYP3A4 in human liver microsomes using testosterone as substrate in presence of NADPH by LC-MS/MS analysis; type: ADME
T1 sequence (P08684 whole entry): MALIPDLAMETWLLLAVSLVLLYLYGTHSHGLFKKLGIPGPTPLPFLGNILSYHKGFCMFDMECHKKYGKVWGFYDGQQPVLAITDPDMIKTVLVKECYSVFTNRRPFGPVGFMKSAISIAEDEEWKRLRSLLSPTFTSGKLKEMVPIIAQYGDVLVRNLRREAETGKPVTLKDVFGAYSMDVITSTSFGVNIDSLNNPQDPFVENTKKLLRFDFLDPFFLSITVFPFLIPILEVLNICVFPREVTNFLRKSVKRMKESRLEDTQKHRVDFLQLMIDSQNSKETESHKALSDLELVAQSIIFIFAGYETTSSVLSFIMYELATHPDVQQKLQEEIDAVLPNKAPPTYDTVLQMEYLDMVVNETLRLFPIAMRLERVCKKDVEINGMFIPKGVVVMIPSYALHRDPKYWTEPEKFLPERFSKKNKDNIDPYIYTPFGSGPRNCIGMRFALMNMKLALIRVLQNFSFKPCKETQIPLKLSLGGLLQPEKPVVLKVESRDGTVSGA
In short: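 CYP3A4 inhibition in human liver microsomes using testosterone hydroxylation as the probe reaction; IC50 determined.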

Cytochrome P450 2A6 = Cytochrome P450 2A6 (Homo sapiens, UniProt P11509); assay: Inhibition of CYP2A6 in human liver microsomes in presence of NADPH by LC-MS/MS analysis; type: ADME
Sequence of Cytochrome P450 2A6 (P11509 whole entry, canonical isoform): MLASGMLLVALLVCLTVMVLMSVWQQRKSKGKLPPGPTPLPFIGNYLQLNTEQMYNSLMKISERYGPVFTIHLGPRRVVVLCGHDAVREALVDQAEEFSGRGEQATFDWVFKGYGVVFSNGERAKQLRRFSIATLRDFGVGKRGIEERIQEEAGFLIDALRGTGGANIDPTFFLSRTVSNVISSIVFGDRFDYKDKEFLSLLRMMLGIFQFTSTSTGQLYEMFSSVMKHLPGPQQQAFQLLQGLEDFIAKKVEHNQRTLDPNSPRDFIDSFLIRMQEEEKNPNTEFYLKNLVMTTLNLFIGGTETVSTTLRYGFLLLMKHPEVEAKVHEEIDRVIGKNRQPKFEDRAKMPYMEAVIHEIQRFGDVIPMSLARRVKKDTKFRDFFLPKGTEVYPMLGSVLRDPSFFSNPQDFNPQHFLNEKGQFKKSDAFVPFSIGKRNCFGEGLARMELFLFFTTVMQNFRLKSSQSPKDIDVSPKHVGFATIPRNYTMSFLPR
In short: (§2)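 Pooled human liver microsomes. IC50 determined from isoform-specific marker activities for CYP1A2, 2A6, 2B6, 2C8, 2C9, 2C19 (mephenytoin hydroxylation) and 2E1.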

[5] = Ratio of drug uptake in Wistar rat brain to plasma at 10 mg/kg, po by LC-MS/MS analysis; type: ADME, organism-based; details: read-out: BPR
Homo sapiens = assay: Toxicity in healthy male and female human subjects administered as single ascending dose for 14 days; details: in vivo, 336 h
[6] = biological target: Alpha-2C adrenergic receptor (Homo sapiens, UniProt P18825); assay: Inhibition of recombinant human adrenergic alpha 2C receptor expressed in CHO cells assessed as inhibition of 5-HT stimulated cAMP accumulation after 4 hrs by luciferase reporter gene assay; type: functional, cell-based
Sequence of Alpha-2C adrenergic receptor (P18825 whole entry): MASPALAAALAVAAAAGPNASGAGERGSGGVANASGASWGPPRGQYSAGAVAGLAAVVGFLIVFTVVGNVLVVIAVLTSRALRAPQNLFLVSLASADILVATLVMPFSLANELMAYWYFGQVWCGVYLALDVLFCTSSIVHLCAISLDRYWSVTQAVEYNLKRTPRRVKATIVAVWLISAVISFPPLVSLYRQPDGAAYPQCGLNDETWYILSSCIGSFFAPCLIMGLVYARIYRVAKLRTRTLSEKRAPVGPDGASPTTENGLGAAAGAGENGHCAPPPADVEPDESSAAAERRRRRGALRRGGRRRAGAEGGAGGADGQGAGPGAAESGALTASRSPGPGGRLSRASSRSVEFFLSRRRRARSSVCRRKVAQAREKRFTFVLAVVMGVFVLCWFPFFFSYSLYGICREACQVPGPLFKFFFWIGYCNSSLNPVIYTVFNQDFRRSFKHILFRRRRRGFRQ

[7] = biological target: D(3) dopamine receptor (Homo sapiens) (UniProt P35462); assay: Inhibition of recombinant human dopamine D3 receptor expressed in CHOK1 cells at 1 uM by GTPgammaS binding assay; type: functional, cell-based
Sequence of D(3) dopamine receptor (Homo sapiens) (P35462 whole entry): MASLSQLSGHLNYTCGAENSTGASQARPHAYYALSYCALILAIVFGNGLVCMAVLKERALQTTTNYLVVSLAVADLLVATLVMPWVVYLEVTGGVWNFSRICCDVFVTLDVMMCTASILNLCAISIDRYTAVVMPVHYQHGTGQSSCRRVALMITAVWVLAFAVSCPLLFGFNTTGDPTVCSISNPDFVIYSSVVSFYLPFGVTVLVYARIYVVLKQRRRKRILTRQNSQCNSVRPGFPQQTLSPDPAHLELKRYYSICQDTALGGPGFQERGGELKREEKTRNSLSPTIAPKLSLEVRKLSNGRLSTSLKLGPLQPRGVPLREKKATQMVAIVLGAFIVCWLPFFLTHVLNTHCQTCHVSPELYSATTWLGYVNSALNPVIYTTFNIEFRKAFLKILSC

Rattus norvegicus [8] = assay: Reversal of time-induced amnesia in Wistar rat at 1 to 10 mg/kg, po administered 60 mins prior to testing measured for 3 mins by object recognition test; type: functional, organism-based
In short: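 Time-induced object recognition task in rats. Oral dosing at 1, 3 and 10 mg/kg given 60 min before the test; vehicle water for injection 1 mL/kg p.o.; n = 7−12/group. Exploration of novel versus familiar object compared by paired t-test.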

[9] = Volume of distribution in Beagle dog at 3 mg/kg, iv or at 10 mg/kg, po; type: ADME, organism-based, Canis lupus familiaris; details: in vivo
In short: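 Beagle dogs received 10 mg/kg p.o. and 3 mg/kg i.v. in a pharmacokinetic study. From plasma exposure the authors derived AUC0-t, terminal half-life, intravenous clearance, volume of distribution and absolute oral bioavailability.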

[10] = Protein binding in rat plasma at 1 uM after 6 hrs by LC-MS/MS based rapid equilibrium dialysis method; type: ADME, cell-free; details: read-out: PPB
In short: (§3)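 Plasma protein binding in rat, dog and human plasma determined by equilibrium dialysis.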

[11] = Half life in Wistar rat at 10 mg/kg, iv by LC-MS/MS analysis; type: ADME, organism-based; details: in vivo
Cytochrome P450 1A2 = Cytochrome P450 1A2 (Homo sapiens, UniProt P05177); assay: Inhibition of CYP1A2 in human liver microsomes in presence of NADPH by LC-MS/MS analysis; type: ADME; in short: as §2
Sequence of Cytochrome P450 1A2 (P05177 whole entry): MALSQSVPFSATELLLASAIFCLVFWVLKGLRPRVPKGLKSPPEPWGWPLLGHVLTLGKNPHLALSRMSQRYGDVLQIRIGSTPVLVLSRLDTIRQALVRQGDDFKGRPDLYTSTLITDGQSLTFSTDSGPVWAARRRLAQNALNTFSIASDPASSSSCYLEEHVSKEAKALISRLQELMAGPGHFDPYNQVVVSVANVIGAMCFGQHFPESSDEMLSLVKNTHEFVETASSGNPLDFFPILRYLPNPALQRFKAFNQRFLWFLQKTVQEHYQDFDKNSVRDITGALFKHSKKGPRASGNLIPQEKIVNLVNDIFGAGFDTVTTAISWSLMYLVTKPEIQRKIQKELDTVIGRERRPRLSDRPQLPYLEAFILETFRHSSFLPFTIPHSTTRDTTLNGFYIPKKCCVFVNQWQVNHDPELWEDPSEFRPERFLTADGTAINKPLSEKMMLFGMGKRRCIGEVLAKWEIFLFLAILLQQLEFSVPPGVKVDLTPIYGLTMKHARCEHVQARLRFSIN

[12] = Apparent permeability of the compound in human Caco2 cells at 10 uM measured up to 120 mins by LC-MS/MS analysis; type: ADME, cell-based; details: Caco-2
In short: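 Permeability in Caco-2 intestinal epithelial monolayers, measured apical-to-basolateral and basolateral-to-apical; efflux ratio taken as Papp(B-A)/Papp(A-B).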

Salmonella typhimurium [13] = assay: Mutagenicity in Salmonella typhimurium TA1537 in presence of metabolic activation; type: toxicity; details: salmonella enterica subsp. enterica serovar typhimurium
[14] = AUC (0 to t) in Beagle dog at 10 mg/kg, po; type: ADME, organism-based, Canis lupus familiaris; details: in vivo
Cytochrome P450 2D6 = Cytochrome P450 2D6 (Homo sapiens, UniProt P10635); assay: Inhibition of CYP2D6 in human liver microsomes in presence of NADPH by LC-MS/MS analysis
Sequence of Cytochrome P450 2D6 (P10635 whole entry): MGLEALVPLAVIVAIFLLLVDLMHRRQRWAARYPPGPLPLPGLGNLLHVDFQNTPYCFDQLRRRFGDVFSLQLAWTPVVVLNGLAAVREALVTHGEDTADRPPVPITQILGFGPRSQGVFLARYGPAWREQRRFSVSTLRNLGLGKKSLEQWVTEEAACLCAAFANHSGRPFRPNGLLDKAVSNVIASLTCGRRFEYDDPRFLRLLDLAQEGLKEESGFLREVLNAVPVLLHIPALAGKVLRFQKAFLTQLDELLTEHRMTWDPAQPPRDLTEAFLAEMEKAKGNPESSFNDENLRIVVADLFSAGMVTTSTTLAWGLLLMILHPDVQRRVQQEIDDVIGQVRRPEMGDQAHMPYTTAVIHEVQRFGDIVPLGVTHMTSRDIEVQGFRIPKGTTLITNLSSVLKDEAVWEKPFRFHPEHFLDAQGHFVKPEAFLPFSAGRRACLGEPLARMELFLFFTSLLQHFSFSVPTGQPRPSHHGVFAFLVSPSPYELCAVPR

[15] = Clearance in Wistar rat at 10 mg/kg, iv by LC-MS/MS analysis; type: ADME, organism-based; details: in vivo
PBL = assay: Nonclastogenic effect in human PBL by chromosomal aberration test; type: cell-based
[16] = Protein binding in human plasma at 1 uM after 6 hrs by LC-MS/MS based rapid equilibrium dialysis method; type: ADME, cell-free; details: read-out: PPB (converted); in short: as §3
[17] = Oral bioavailability in Beagle dog at 10 mg/kg; type: ADME, organism-based, Canis lupus familiaris; details: in vivo
Cytochrome P450 2B6 [18] = biological target: T2, Cytochrome P450 2B6 (Homo sapiens, UniProt P20813); assay: Inhibition of CYP2B6 in human liver microsomes in presence of NADPH by LC-MS/MS analysis; type: ADME; in short: as §2
T2 sequence (P20813 whole entry): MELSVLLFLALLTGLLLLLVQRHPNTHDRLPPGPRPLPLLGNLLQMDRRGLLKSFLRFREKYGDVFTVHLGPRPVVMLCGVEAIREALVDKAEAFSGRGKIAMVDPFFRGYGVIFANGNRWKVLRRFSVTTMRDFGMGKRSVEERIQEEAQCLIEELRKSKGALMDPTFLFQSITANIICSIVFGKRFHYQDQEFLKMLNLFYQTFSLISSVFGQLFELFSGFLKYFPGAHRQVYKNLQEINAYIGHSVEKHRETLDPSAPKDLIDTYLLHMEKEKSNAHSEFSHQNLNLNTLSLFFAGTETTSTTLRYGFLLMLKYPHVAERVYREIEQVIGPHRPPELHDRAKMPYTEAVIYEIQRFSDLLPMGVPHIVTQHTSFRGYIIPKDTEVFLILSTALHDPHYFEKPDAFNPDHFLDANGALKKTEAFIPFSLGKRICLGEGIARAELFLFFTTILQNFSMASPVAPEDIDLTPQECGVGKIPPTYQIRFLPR

[19] = Protein binding in dog plasma at 1 uM after 6 hrs by LC-MS/MS based rapid equilibrium dialysis method; type: ADME, cell-free, Canis lupus familiaris; details: read-out: PPB (converted); in short: as §3
Salmonella typhimurium [20] = assay: Mutagenicity in Salmonella typhimurium TA98 in presence of metabolic activation; type: toxicity; details: salmonella enterica subsp. enterica serovar typhimurium
Cytochrome P450 2B6 [21] = biological target: T2, Cytochrome P450 2B6; assay: Induction of CYP2B6 activity in human hepatocytes at 0.01 to 1 uM preincubated for 3 days followed by substrate addition measured after 30 mins; type: ADME, cell-based; details: 0.5 h
In short: (§4)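 Plateable human hepatocytes exposed to 0.01, 0.1 and 1.0 μM. CYP1A2, CYP2B6 and CYP3A4 induction read as both mRNA expression and enzyme activity.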

[22] = biological target: 5-hydroxytryptamine receptor 7 (Rattus norvegicus) (UniProt P32305); assay: Binding affinity to recombinant rat 5-HT7 receptor expressed in CHOK1 cells assessed as inhibition of 5-HT stimulated cAMP accumulation after 4 hrs by luciferase reporter gene assay; type: cell-based
Sequence of 5-hydroxytryptamine receptor 7 (Rattus norvegicus) (P32305 whole entry): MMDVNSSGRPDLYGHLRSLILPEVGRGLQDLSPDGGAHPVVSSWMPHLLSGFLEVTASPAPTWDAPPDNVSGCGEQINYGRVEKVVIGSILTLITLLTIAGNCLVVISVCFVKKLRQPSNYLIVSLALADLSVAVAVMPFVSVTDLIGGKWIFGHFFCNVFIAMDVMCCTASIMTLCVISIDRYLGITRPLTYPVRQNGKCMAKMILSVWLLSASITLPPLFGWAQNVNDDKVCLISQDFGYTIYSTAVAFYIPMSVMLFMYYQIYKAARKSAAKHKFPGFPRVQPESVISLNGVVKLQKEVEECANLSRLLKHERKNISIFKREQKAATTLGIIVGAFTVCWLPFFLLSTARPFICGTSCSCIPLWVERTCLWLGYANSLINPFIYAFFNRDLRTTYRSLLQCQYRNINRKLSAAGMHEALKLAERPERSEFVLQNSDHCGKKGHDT

Rattus norvegicus [23] = assay: Cognitive enhancing effect in contextual fear conditioning rat model assessed as reversal of scopolamine-induced emotional memory deficits at 1 to 10 mg/kg, po administered for 1 hr followed by scopolamine challenge for 120 mins; type: functional, organism-based
Rattus norvegicus [24] = assay: Effect on basal level of acetylcholine in Wistar rat ventral hippocampus at 1 to 3 mg/kg, po after 6 hrs by LC-MS/MS based microdialysis method; type: ADME, organism-based; details: in vivo; in short: as §1
[25] = Cmax in Wistar rat at 10 mg/kg, po by LC-MS/MS analysis; type: ADME, organism-based; parameters: dose 10 mg/kg, route oral; details: in vivo
Cytochrome P450 3A4 [26] = biological target: T1, Cytochrome P450 3A4; assay: Induction of CYP3A4 activity in human hepatocytes at 0.01 to 1 uM preincubated for 3 days followed by substrate addition measured after 30 mins; type: ADME, cell-based; details: 0.5 h; in short: as §4
[27] = biological target: Alpha-2C adrenergic receptor (Homo sapiens) (UniProt P18825); assay: Inhibition of recombinant human adrenergic alpha 2C receptor expressed in CHOK1 cells at 1 uM; type: cell-based
Sequence of Alpha-2C adrenergic receptor (Homo sapiens) (P18825 whole entry): as the sequence (P18825 whole entry) above

Sequence of 5-hydroxytryptamine receptor 4 (Homo sapiens) (Q13639 whole entry): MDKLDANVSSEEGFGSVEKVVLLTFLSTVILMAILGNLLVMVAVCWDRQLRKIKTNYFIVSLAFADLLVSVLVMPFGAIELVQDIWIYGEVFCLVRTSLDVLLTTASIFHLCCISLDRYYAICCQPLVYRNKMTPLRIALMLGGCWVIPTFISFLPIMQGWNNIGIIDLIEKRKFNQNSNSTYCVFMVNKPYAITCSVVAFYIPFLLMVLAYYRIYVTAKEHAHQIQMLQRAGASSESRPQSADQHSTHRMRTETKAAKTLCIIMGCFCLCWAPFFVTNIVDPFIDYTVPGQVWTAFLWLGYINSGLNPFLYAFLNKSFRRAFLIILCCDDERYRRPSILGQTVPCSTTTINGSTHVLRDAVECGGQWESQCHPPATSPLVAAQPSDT

## COc1ccc2c(c1)c(CN1CCN(C)CC1)cn2S(=O)(=O)c1ccccc1Br.CS(=O)(=O)O.O
[1]
  Activity: inactive
Rattus norvegicus [2]
  Activity: 1383%
[3]
  inhibition: > 50%
Cytochrome P450 3A4 [4]
  IC50: 2.64 µM
Cytochrome P450 2A6
  IC50: > 10 µM
[5]
  Kp: 1.48
Homo sapiens
  Activity: Non-Toxic
[6]
  Kb: 0.619 µM
[7]
  inhibition: > 50%
Rattus norvegicus [8]
  Activity: Active
[9]
  Vd: 7.5 L/kg
[10]
  fraction unbound at 6 h, 1 µM: 0.01
[11]
  half-life: 57 min
Cytochrome P450 1A2
  IC50: > 10 µM
[12]
  Papp at 2 h, 10 µM: 19.6 ×10⁻⁶ cm/s
Salmonella typhimurium [13]
  Activity: Non-Toxic
[14]
  AUC(0-t): 1360 ng·h/mL
Cytochrome P450 2D6
  IC50: 13.2 µM
[15]
  clearance: 53 mL/min/kg
PBL
  Activity: Non-Toxic
[16]
  fraction unbound at 6 h, 1 µM: 0.02
[17]
  bioavailability: 35%
Cytochrome P450 2B6 [18]
  IC50: > 10 µM
[19]
  fraction unbound at 6 h, 1 µM: 0.014
Salmonella typhimurium [20]
  Activity: Non-Toxic
Cytochrome P450 2B6 [21]
  Activity: Not Active
[22]
  Activity: inactive
Rattus norvegicus [23]
  Activity: Active
Rattus norvegicus [24]
  Activity: Non-Toxic
[25]
  Cmax: 272 ng/mL
Cytochrome P450 3A4 [26]
  Activity: Not Active
[27]
  inhibition: > 50%
